Measured values pooled from the literature.

SMILES | assay | test system | conditions | solubility
Cc1cc2c(cc1C)[n+](Cc1ccc3ccccc3n1)cn2Cc1ccc2ccccc2n1.[Cl-] | – | water | – | > 500 µg/mL
NC(=O)c1ccc(N(Cc2ccc(C3CCCCC3)cn2)C(=O)[C@H]2CCN2S(=O)(=O)c2c(F)c(F)c(F)c(F)c2F)cc1O | – | simulated intestinal fluid | – | 117 µg/mL
Cl.NC1CCN(c2nc3cc(Cl)ccc3n2Cc2ccccc2)CC1 | shake flask | aqueous buffer | 20 h, pH 6.5, 25 °C | > 150 µM
O=C(NCCN1CCCC1)c1cc(-c2ccc(CN3CCOCC3)cc2)nc2ccc(F)cc12 | – | aqueous buffer | pH 7.4 | 2800 µM
CCc1cc(O)ccc1-c1ccc2c(-c3nc4c([nH]3)CN(C(C)C)[C@H](C(=O)N3CC(N(C)C)C3)C4)n[nH]c2c1 | – | aqueous buffer | – | 13 µM
CCCn1nc(C(=O)N2CCCCC2)c2c1CCC(NCc1ccc(N3CCCCC3)cc1)C2 (stereo not shown) | – | PBS | 16 h, pH 7.4 | 463 µM
CCCCCCCCCCCCCC(=O)Nc1ccc(CP(=O)(O)O)cc1 | – | water | – | 1000 µg/mL
CCOc1ccc2cc(-c3nn(C(C)C)c(N)c3C(N)=O)ccc2n1 | – | PBS | pH 6.5, 25 °C | > 100 µM
Brc1cccc2c(NCc3ccccc3)nc(NCc3ccccc3)nc12 | – | aqueous buffer | pH 7.4 | < 0.01 µg/mL
Cc1nccn1CC1CCc2c(c3ccccc3n2C)C1=O (stereo not shown) | – | PBS | 24 h, pH 7.4, 25 °C | 93 µM
CN1CCN(CC2CCN(c3nccc4[nH]c(-c5cc(F)cc(F)c5)nc34)CC2)CC1 | shake flask | aqueous buffer | pH 6.5 | > 200 µM
CCCCCCCCO | – | PBS | 48 h, pH 7.4, 25 °C | 6000 µM
CCOC(=O)c1ccc(O)cc1 | – | PBS | pH 7.4 | 1210 µg/mL
CCc1nc2nc(C)cc(Nc3ccc(C(F)(F)F)cc3)n2n1 | nephelometry | aqueous buffer | pH 6.5 | 39 to 78 µM
CCCOc1ccc2cc(-c3nn(C(C)(C)C)c(N)c3C(N)=O)cnc2c1 | – | PBS | pH 6.5, 25 °C | 12.7 µM
O=C(Nc1ccc(S(=O)(=O)N2CCC(Cl)CC2)cc1)c1ccc([N+](=O)[O-])o1 | – | aqueous buffer | pH 6.2 | 9.2 µM
Cc1cc(Nc2ccc(C(F)(F)F)cc2)n2nc(C(C)(F)F)nc2n1 | nephelometry | aqueous buffer | pH 6.5 | 70 to 140 µM
COc1cc(NC(=O)c2ccc(C3=CCN(C(=N)N)CC3)c(F)c2)ccc1C1=CCN(C(=N)N)CC1 | shake flask | aqueous buffer | pH 7.4 | 1210 µg/mL
CC[C@H](C)[C@H](NC(=O)[C@H](CO)NC(=O)[C@H](CCCNC(=N)N)NC(C)=O)C(=O)N[C@H]1CSSC[C@@H](C(=O)N[C@H](C(N)=O)[C@@H](C)O)NC(=O)[C@H](CCCNC(=N)N)NC(=O)[C@H](Cc2c[nH]cn2)NC(=O)[C@H](C)NC(=O)CNC(=O)[C@H](Cc2c[nH]c3ccccc23)NC(=O)[C@H](CC(=O)O)NC(=O)[C@H](CCC(N)=O)NC(=O)[C@H](Cc2c[nH]c3ccccc23)NC(=O)[C@H](C(C)C)NC1=O | – | PBS | pH 7.4 | 3690 µg/mL
CCCCOC(=O)c1ccc(O)cc1 | – | PBS | pH 7.4 | 310 µg/mL
Cc1c(F)cccc1Nc1nc(NCc2ccccc2)c2ccccc2n1 | – | aqueous buffer | pH 6.2 | 0.05 µg/mL
COc1cccc(OC)c1-c1cc(C(=O)N[C@@H](CC(C)C)C(=O)O)nn1-c1ccnc2cc(Cl)ccc12 | – | aqueous buffer | pH 5 | 52.9 µg/mL
Cc1cc2[nH]c(-c3cc(F)cc(F)c3)nc2c(N2CCC(CN3CCN(C)CC3)CC2)n1 | shake flask | aqueous buffer | pH 6.5 | > 200 µM
Cc1c(F)cccc1NC(=O)Nc1ccc(Cl)c(S(=O)(=O)[C@H]2CCCNC2)c1O | – | aqueous buffer | 4 h, pH 5 | 6 µg/mL
COc1cccc2c(-c3ccccc3)cc(-c3ccc(-c4ccc(C(=O)O)cc4)[nH]3)nc12 | – | PBS | pH 7.4 | 0.26 µM
O=C(Nc1c2c(cc3c1CCC3)CCC2)NS(=O)(=O)/C=C/c1nccs1 | – | water | 24 h, 37 °C | 11.2 µg/mL
CN(C)C1CN(Cc2ccc(NC(=O)c3ccc(OCCCl)c([N+](=O)[O-])c3)cc2C(F)(F)F)C1 | HPLC | water | 1 h | < 5 µg/mL
COc1cc(OC)cc(N(CCNC(C)C)c2ccc3ncc(-c4cnn(C)c4)nc3c2)c1 | – | aqueous buffer | pH 6.79 | 6820 µg/mL

SMILES | assay | test system | conditions | solubility
O=C(Nc1c(F)cccc1C(=O)O)c1ccc(-c2ccccc2)cc1 | shake flask | aqueous buffer | 24 h, pH 6.5, 25 °C | 80 µM
COc1cc(F)c(S(=O)(=O)N2CCN(S(=O)(=O)c3cccc(N)c3)CC2)c(F)c1 | – | aqueous buffer | – | < 0.4 µg/mL
CS(=O)(=O)c1ncn2c(NCc3c(F)ccc4c3CCO4)ncc(-c3ccc(C4CC4)nc3)c12 | – | FaSSIF | – | 26.5 µg/mL
Clc1ccc2c(nc(N3CCNCC3)n2Cc2ccccc2)c1Br | shake flask | aqueous buffer | 20 h, pH 6.5, 25 °C | 50 µM
Cn1c(-c2nc3cc(C(=O)N4CCCC(N)C4)ccc3n2C)cc2ccccc21 (stereo not shown) | – | aqueous buffer | – | > 350 µM
COc1ccc(N2CCN(CCCNC(=O)Cn3c(=O)c4cccn4c4c(C)ccnc43)CC2)cc1 | – | aqueous buffer | pH 7.4 | 12.4 µg/mL
c1ccc(CNc2nc(N3CCNc4ccccc43)nc3ccccc23)cc1 | – | aqueous buffer | pH 7.4 | 0.02 µg/mL
COc1cccc(OC)c1-c1nc(C(=O)N[C@@H](CC(C)C)C(=O)O)cn1-c1ccnc2cc(Cl)ccc12 | – | aqueous buffer | pH 7.4 | > 52 µg/mL
O=C(/C=C/c1ccc(CN(CCO)CCc2c[nH]c3ccccc23)cc1)NO | HPLC | water | 48 h, pH 6, 25 °C | 8 µg/mL
CCOC(=O)C1=C(C)NC(C)=C(C(=O)OC)C1c1cccc([N+](=O)[O-])c1 (stereo not shown) | – | FaSSIF | 24 h, pH 7.4, 37 °C | 8 µg/mL
Cc1cc(Nc2ccc(C(F)(F)F)cc2)n2nc(CCO)nc2n1 | nephelometry | aqueous buffer | pH 6.5 | 19 to 37 µM
Brc1cccc(Nc2nc(NCc3ccccc3)c3ccccc3n2)c1 | – | aqueous buffer | pH 5 | 0.03 µg/mL
CC(C)(C)n1nc(-c2cnc3cc(F)ccc3c2)c(C(N)=O)c1N | – | PBS | pH 6.5, 25 °C | > 100 µM
Cc1ccc(F)cc1Nc1nc(NCc2ccccc2)c2ccccc2n1 | – | aqueous buffer | pH 5 | 5.6 µg/mL
NC1CCN(c2nccc3[nH]c(-c4cccc(OC(F)(F)F)c4)nc23)CC1 | shake flask | aqueous buffer | pH 6.5 | > 200 µM
COc1ccc(Nc2nc(NCc3ccccc3)c3ccccc3n2)cc1F | – | aqueous buffer | pH 7.4 | 0.08 µg/mL
NCCNc1nc2cc(Cl)ccc2n1Cc1ccccc1 | shake flask | aqueous buffer | 20 h, pH 6.5, 25 °C | ≥ 200 µM
COc1ccccc1C(=O)Nc1cccc(NC(=O)c2cccc(C)c2)c1 | – | aqueous buffer | pH 7.4 | 0.47 µM
Cc1cc(F)cc(Nc2nc(NCc3ccccc3)c3ccccc3n2)c1 | – | aqueous buffer | pH 7.4 | < 0.01 µg/mL
CC(=O)Oc1ccccc1C(=O)O | – | PBS | pH 7.4 | 12600 µg/mL
C[C@@H]1CN(c2nc3cc(Cl)ccc3n2Cc2ccccc2)C[C@H](C)N1 | shake flask | aqueous buffer | 20 h, pH 6.5, 25 °C | 140 µM
Cc1cc(Nc2ccc(Cl)cc2)n2nc(C(C)(F)F)nc2n1 | nephelometry | aqueous buffer | pH 6.5 | 77 to 150 µM
CN1CCN(CC2CCN(c3cccc4[nH]c(-c5cc(F)cc(F)c5)nc34)CC2)CC1 | shake flask | aqueous buffer | pH 6.5 | > 200 µM
CCn1cc(CNC(=O)C2=C(C)NC(Nc3nc4ccc(F)c(N)c4o3)=NC2c2ccc(C)cc2Cl)cn1 (stereo not shown) | – | aqueous buffer | 6 h, pH 7.4 | < 1 µg/mL
CSc1nc2nc(C)cc(Nc3ccc(S(F)(F)(F)(F)F)cc3)n2n1 | nephelometry | aqueous buffer | pH 6.5 | 7.8 to 15 µM
COc1c(Cl)cccc1Nc1nc(NCc2ccccc2)c2ccccc2n1 | – | aqueous buffer | pH 6.2 | 0.23 µg/mL
CC(C)(C)n1nc(-c2cnc3cc(OC4CCC4)ccc3c2)c(C(N)=O)c1N | – | PBS | pH 6.5, 25 °C | 3.7 µM
